ChEMBL document CHEMBL2176997, “Salicylanilide inhibitors of Toxoplasma gondii” (J Med Chem, 2012)
Values after ≈ are worked out from the molar mass of the structure shown. Active and inactive are the calls of the source. No cut-off for these calls is given here.

Legend:
Toxoplasma gondii [1] = assay: Antiapicomplexan activity against Toxoplasma gondii RH tachyzoites infected in HFF cells assessed as [3H]-uracil incorporation after 24 hrs by scintillation luminescence counter; format: functional
In short: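 Confluent HFF monolayers in IMDM-C (10% FBS) infected with 3,500 needle-released tachyzoites per well. Compounds from 10 mM DMSO stocks, diluted in medium (final DMSO ≤0.1%), were added 1 h after infection, with 0.1% DMSO as vehicle control. [3H]-uracil (25 µL of 0.1 mCi/mL) was added 24 h before harvest onto glass-fibre filters and counted by scintillation. Cultures were kept at 33°C or 37°C, 5% CO2.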

Toxoplasma gondii [2] = assay: Antiapicomplexan activity against Toxoplasma gondii THdhxgTRP tachyzoites harboring insertional mutation assessed as growth inhibition after 6 weeks; format: functional, organism-based
Toxoplasma gondii [3] = assay: Antiapicomplexan activity against Toxoplasma gondii ME49 oocysts infected in HLA B07 transgenic mouse assessed as increase in survival at 25 to 100 mg/kg, po; format: functional, organism-based
In short: (§1)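 Female B7 mice (~25 g), 5 per group, given 100 ME49 or TgGoatUS4 oocysts by oral gavage, plus 100 mg/kg (2.5 mg/mL) or 25 mg/kg ([…]) of test compound as 1.0 mL oral-gavage suspension. Vehicle DMSO 1.0%/PEG 400 5.0%/0.5% CMC 94.0%. Infected untreated and drug-only groups included. Mice observed daily and day of death recorded. Impression smears examined for tachyzoites.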

Mus musculus = assay: Toxicity in HLA B07 transgenic mouse assessed as survival at 25 to 100 mg/kg, po administered for 9 days measured after day 10; format: organism-based; design: dose 25-100 mg/kg, route oral; conditions: in vivo, 216 h
Plasmodium falciparum [4] = assay: Antiapicomplexan activity against chloroquine-resistant Plasmodium falciparum TM91-C235 assessed as growth inhibition after 72 hrs by MSF assay; format: functional, organism-based; conditions: TM91-C235, 72 h
In short: (§2)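 P. falciparum D6 or TM91-C235, late-ring/early-trophozoite stage, cultured at 0.3% parasitemia and 2% hematocrit on predosed plates. Twelve two-fold dilutions spanned 0.5–10000 ng/ml final, in quadruplicate, with chloroquine control. Incubation 72 h at 37°C under 5% CO2/5% O2/90% N2. Lysis buffer with SYBR Green I (10x final) was added, then 24 h dark at room temperature. IC50 from fluorescence by sigmoidal variable-slope regression.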

Toxoplasma gondii [5] = assay: Parasitocidal activity against Toxoplasma gondii RH tachyzoites expressing yellow fluorescent protein infected in HFF cells at 1 uM administered for 10 days followed by compound wash out measured after 11 to 25 days; format: functional, organism-based
In short: (§3)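 RH-YFP tachyzoites in HFF cells given compound at 1 μM under one of four regimens: 4 days then removal; 10 days then removal; refreshed at day 4 and removed at day 10; or maintained throughout. Parasite growth was followed as YFP fluorescence over time.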

Toxoplasma gondii [6] = assay: Parasitocidal activity against Toxoplasma gondii RH tachyzoites expressing yellow fluorescent protein infected in HFF cells at 1 uM administered for 4 days followed by compound refreshment on day 4 and compound wash out on day 10 measured after 11 to 25 days; format: functional, organism-based; in short: as §3
HFF = assay: Cytotoxicity against HFF cells assessed as survival by WST1 assay; format: cell-based; conditions: human
In short: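 Confluent HFF cells were treated with compounds at the concentrations used in the challenge assays. On the final day WST-1 reagent was added, followed by 1 h incubation in the dark at 37°C and absorbance reading at 420 nm.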

Toxoplasma gondii [7] = assay: Antiapicomplexan activity against Toxoplasma gondii RH tachyzoites expressing yellow fluorescent protein infected in HFF cells after 72 hrs by fluorescence assay; format: functional, organism-based
In short: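 Confluent HFF monolayers in IMDM-C (10% FBS) infected with 3,500 RH-YFP tachyzoites per well. Compounds were added 1 h later from 10 mM DMSO stocks, final DMSO ≤0.1%. Pyrimethamine/sulfadiazine and 0.1% DMSO served as controls. After 72 h YFP fluorescence was read (ex 514, em 540 nm, bottom optics), giving MIC50/MIC90 ranges. Plates held at 33°C or 37°C, 5% CO2.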

Plasmodium falciparum [8] = assay: Selectivity ratio of IC50 for chloroquine-resistant Plasmodium falciparum TM91-C235 to IC50 for chloroquine-sensitive Plasmodium falciparum D6; format: functional
Plasmodium falciparum [9] = assay: Antiapicomplexan activity against chloroquine-sensitive Plasmodium falciparum D6 assessed as growth inhibition after 72 hrs by MSF assay; format: functional, organism-based; conditions: D6, 72 h; in short: as §2
Toxoplasma gondii [10] = assay: Antiapicomplexan activity against Toxoplasma gondii RH tachyzoites expressing yellow fluorescent protein infected in HFF cells assessed as parasite growth inhibition at 1 uM administered for 25 days followed by compound wash out; format: functional, organism-based
Toxoplasma gondii [11] = assay: Parasitostatic activity against Toxoplasma gondii RH tachyzoites expressing yellow fluorescent protein infected in HFF cells at 1 uM administered for 10 days followed by compound wash out measured on day 17; format: functional, organism-based
In short: (§4)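 RH-YFP tachyzoites grown in HFF cells were exposed to 1 µM compound under set schedules: 4 days of treatment then removal, or 10 days of treatment then removal. Parasite burden was followed over time as YFP fluorescence (excitation 514 nm, emission 540 nm, bottom read) and compared with untreated infected controls.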

Toxoplasma gondii [12] = assay: Parasitostatic activity against Toxoplasma gondii RH tachyzoites expressing yellow fluorescent protein infected in HFF cells at 1 uM administered for 4 days followed by compound wash out measured on day 11 relative to untreated control; format: functional, organism-based; in short: as §4
Toxoplasma gondii [13] = assay: Parasitocidal activity against Toxoplasma gondii RH tachyzoites expressing yellow fluorescent protein infected in HFF cells assessed as parasite growth inhibition at 1 uM administered for 25 days followed by compound wash out; format: functional, organism-based; in short: as §3
Toxoplasma gondii [14] = assay: Parasitocidal activity against Toxoplasma gondii RH tachyzoites expressing yellow fluorescent protein infected in HFF cells at 1 uM administered for 4 days followed by compound wash out measured after 11 to 25 days; format: functional, organism-based; in short: as §3
Toxoplasma gondii [15] = assay: Antiapicomplexan activity against Toxoplasma gondii TgGoatUS4 oocysts infected in HLA B07 transgenic mouse assessed as increase in survival at 25 to 100 mg/kg, po; format: functional, organism-based; in short: as §1

Row | Compound | MIC50 (Toxoplasma gondii [1]) | MIC90 (Toxoplasma gondii [1]) | further results
1 | C#Cc1cccc(NC(=O)c2cc(Cl)ccc2O)c1 | > 1 µM | > 1 µM | 
2 | COc1ccc(NC(=O)c2cc(Cl)ccc2O)c(OC)c1OC | > 1 µM | > 1 µM | 
3 | O=C(Nc1ccc([N+](=O)[O-])cc1Cl)c1cc(Cl)ccc1OC(=O)N1CCOCC1 | > 1 µM | > 1 µM | 
4 | COC(=O)[C@@H]1CCCN1C(=O)Oc1ccc(Cl)cc1C(=O)Nc1ccc([N+](=O)[O-])cc1Cl | > 1 µM | > 1 µM | 
5 | O=c1[nH]c(=O)c2nc[nH]c2[nH]1 |  |  | growth inhibition (GI) (Toxoplasma gondii [2]): Active
6 | CN(CC(=O)NN)C(=O)Oc1ccc(Cl)cc1C(=O)Nc1ccc([N+](=O)[O-])cc1Cl.Cl | 0.016 µM | 0.125 µM | Activity (Toxoplasma gondii [3]): Active; Activity (Mus musculus): Non-toxic; IC50 (Plasmodium falciparum [4]): 2.7 µM; Activity (Toxoplasma gondii [5]): Active; Activity (Toxoplasma gondii [6]): Active; Activity (HFF): > 1000 nM; IC50 (Toxoplasma gondii [7]): 0.016 µM; IC90 (Toxoplasma gondii [7]): 0.125 µM
7 | O=C(Nc1cccc(F)c1)c1cc(Cl)ccc1O | 0.5 µM (≈ 0.133 µg/mL) | 0.75 µM (≈ 0.199 µg/mL) | 
8 | Cc1cccc(NC(=O)c2cc(Cl)ccc2O)c1 | > 1 µM | > 1 µM | 
9 | N#Cc1cccc(NC(=O)c2cc(Cl)ccc2O)c1 | > 1 µM | > 1 µM | 
10 | COc1ccc(C)c(NC(=O)c2cc(Cl)ccc2O)c1 | > 1 µM | > 1 µM | 
11 | O=C(Nc1cccc(Cc2ccccc2)c1)c1cc(Cl)ccc1O | 0.75 µM (≈ 0.253 µg/mL) | 0.75 µM (≈ 0.253 µg/mL) | 
12 | O=C(Nc1cccc(Oc2ccccc2)c1)c1cc(Cl)ccc1O | > 1 µM | > 1 µM | 
13 | COc1ccc(NC(=O)c2cc(Cl)ccc2O)cc1OC | > 1 µM | > 1 µM | 
14 | COc1ccc(F)cc1C(=O)Nc1ccc([N+](=O)[O-])cc1Cl | > 1 µM | > 1 µM | 
15 | O=C(Nc1cccc(OC(C(F)(F)F)C(F)(F)F)c1)c1cc(Cl)ccc1O | > 1 µM | > 1 µM | 
16 | CC(C)(C)c1cccc(NC(=O)c2cc(Cl)ccc2O)c1 | 0.008 µM (≈ 0.00243 µg/mL) | 0.016 µM (≈ 0.00486 µg/mL) | growth inhibition (GI) (Toxoplasma gondii [2]): Active; Ratio IC50 (Plasmodium falciparum [8]): 2; IC50 (Plasmodium falciparum [4]): > 6.5 µM; IC50 (Plasmodium falciparum [9]): 3.1 µM; growth inhibition (GI) (Toxoplasma gondii [10]): Active; Activity (Toxoplasma gondii [11]): inactive; Activity (Toxoplasma gondii [12]): inactive; Activity (HFF): > 1000 nM; IC50 (Toxoplasma gondii [7]): 0.008 µM; IC90 (Toxoplasma gondii [7]): 0.016 µM
17 | O=C(Nc1cc(F)cc(F)c1)c1cc(Cl)ccc1O | > 1 µM | > 1 µM | 
18 | O=C(Nc1ccc([N+](=O)[O-])cc1Cl)c1cc(Cl)ccc1O [NICLOSAMIDE] | 0.2 µM (≈ 0.0654 µg/mL) | 0.2 µM (≈ 0.0654 µg/mL) | 
19 | O=C(Nc1cc(C(F)(F)F)cc(C(F)(F)F)c1)c1cc(Cl)ccc1O [IMD-0354] | 0.016 µM (≈ 0.00614 µg/mL) | 0.125 µM (≈ 0.048 µg/mL) | growth inhibition (GI) (Toxoplasma gondii [2]): Active; IC50 (Plasmodium falciparum [4]): 1.3 µM; IC50 (Plasmodium falciparum [9]): 1.4 µM; Activity (Toxoplasma gondii [13]): Active; Activity (Toxoplasma gondii [5]): Active; Activity (Toxoplasma gondii [6]): Active; Activity (Toxoplasma gondii [14]): Active; Activity (HFF): > 1000 nM; IC50 (Toxoplasma gondii [7]): 0.016 µM; IC90 (Toxoplasma gondii [7]): 0.125 µM
20 | N#Cc1ccc(Cl)c(NC(=O)c2cc(Cl)ccc2O)c1 | 0.5 µM (≈ 0.154 µg/mL) | 0.75 µM (≈ 0.23 µg/mL) | 
21 | O=C(Nc1ccc(Cl)cc1F)c1cc(Cl)ccc1O | > 1 µM | 0.5 µM (≈ 0.15 µg/mL) | 

Row | Compound | MIC50 (Toxoplasma gondii [1]) | MIC90 (Toxoplasma gondii [1]) | further results
22 | O=C(Nc1cc(Cl)cc(Cl)c1)c1cc(Cl)ccc1O | 0.25 µM (≈ 0.0791 µg/mL) | 0.25 µM (≈ 0.0791 µg/mL) | 
23 | CCc1cccc(NC(=O)c2cc(Cl)ccc2O)c1 | 0.25 µM (≈ 0.0689 µg/mL) | 0.5 µM (≈ 0.138 µg/mL) | 
24 | Cc1ccc(O)c(C(=O)Nc2ccc([N+](=O)[O-])cc2Cl)c1 | 0.25 µM (≈ 0.0767 µg/mL) | 0.25 µM (≈ 0.0767 µg/mL) | 
25 | CN(CC(=O)NN)C(=O)Oc1ccc(Cl)cc1C(=O)Nc1cc(C(F)(F)F)cc(C(F)(F)F)c1.Cl | 0.125 µM | 0.125 µM | growth inhibition (GI) (Toxoplasma gondii [2]): Active; Activity (Toxoplasma gondii [15]): Active; Activity (Mus musculus): Non-toxic; Activity (HFF): > 1000 nM; IC50 (Toxoplasma gondii [7]): 0.125 µM; IC90 (Toxoplasma gondii [7]): 0.125 µM
26 | CN1CCN(C(=O)Oc2ccc(Cl)cc2C(=O)Nc2ccc([N+](=O)[O-])cc2Cl)CC1 | 0.5 µM (≈ 0.227 µg/mL) | 0.75 µM (≈ 0.34 µg/mL) | 
27 | C#Cc1cc(NC(=O)c2cc(Cl)ccc2O)ccc1F | > 1 µM | > 1 µM | 
28 | O=C(Nc1cccc(Br)c1)c1cc(Cl)ccc1O | 0.5 µM (≈ 0.163 µg/mL) | 0.75 µM (≈ 0.245 µg/mL) | 
29 | Cc1cc(C)cc(NC(=O)c2cc(Cl)ccc2O)c1 | > 1 µM | > 1 µM | 
30 | C=Cc1cccc(NC(=O)c2cc(Cl)ccc2O)c1 | 0.25 µM (≈ 0.0684 µg/mL) | 0.75 µM (≈ 0.205 µg/mL) | 
31 | O=C(Oc1ccc(Cl)cc1C(=O)Nc1ccc([N+](=O)[O-])cc1Cl)c1ccccc1 | 0.061 µM (≈ 0.0263 µg/mL) | 0.125 µM (≈ 0.0539 µg/mL) | growth inhibition (GI) (Toxoplasma gondii [2]): Active; IC50 (Plasmodium falciparum [4]): 0.69 µM; IC50 (Plasmodium falciparum [9]): 0.77 µM; Activity (Toxoplasma gondii [13]): Active; Activity (Toxoplasma gondii [5]): Active; Activity (Toxoplasma gondii [6]): Active; Activity (Toxoplasma gondii [14]): Active; Activity (HFF): > 1000 nM; IC50 (Toxoplasma gondii [7]): 0.061 µM; IC90 (Toxoplasma gondii [7]): 0.125 µM
32 | O=C(Nc1ccc2c(c1)OCCO2)c1cc(Cl)ccc1O | > 1 µM | > 1 µM | 
33 | COc1c(C)c2c(c(O)c1C/C=C(\C)CCC(=O)O)C(=O)OC2 |  |  | growth inhibition (GI) (Toxoplasma gondii [2]): Active
34 | CCOc1cccc(NC(=O)c2cc(Cl)ccc2O)c1 | > 1 µM | > 1 µM | 
35 | COc1ccc(F)cc1C(=O)Nc1ccc([N+](=O)[O-])cc1F | > 1 µM | > 1 µM | 
36 | O=C(Nc1cccc(C(F)(F)F)c1)c1cc(Cl)ccc1O | 0.25 µM (≈ 0.0789 µg/mL) | 0.25 µM (≈ 0.0789 µg/mL) | 
37 | O=C(Nc1ccc([N+](=O)[O-])cc1Cl)c1ccccc1O | > 1 µM | > 1 µM | 
38 | O=C(Nc1cccc(Cl)c1)c1cc(I)cc(I)c1O | > 1 µM | > 1 µM | 
39 | CCOc1cccc(NC(=O)c2cc(F)ccc2O)c1 | > 1 µM | > 1 µM | 
40 | Nc1ccc(NC(=O)c2cc(Cl)ccc2O)c(Cl)c1 | > 1 µM | > 1 µM | 
41 | CC(C)Oc1cccc(NC(=O)c2cc(Cl)ccc2O)c1 | > 1 µM | > 1 µM | 
